# Measured values reported in ChEMBL document CHEMBL1125894, “Dual-action cephalosporins: cephalosporin 3'-quaternary ammonium quinolones” (1991).
# Experiments:
# Citrobacter freundii [1] = test: In vitro antibacterial activity against Citrobacter freundii BS 16; assay type: functional
# Outline: (§1)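 Serial 2-fold dilutions in the NCCLS broth microdilution method for aerobic nonfastidious organisms, with an 18-h incubation. The value is reported as the minimum inhibitory concentration (MIC).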
# Escherichia coli [2] = test: Antibacterial activity against Escherichia coli DC-O; assay type: functional; outline: as §1
# [3] = biological target: T1, Peptidoglycan D,D-transpeptidase MrdA (Escherichia coli K-12) (UniProt P0AD65); test: Concentration required for 90% inhibition against 66 kDa penicillin-binding protein 2 binding using [14C]-Pen G as the radioligand.
# T1 sequence (whole entry): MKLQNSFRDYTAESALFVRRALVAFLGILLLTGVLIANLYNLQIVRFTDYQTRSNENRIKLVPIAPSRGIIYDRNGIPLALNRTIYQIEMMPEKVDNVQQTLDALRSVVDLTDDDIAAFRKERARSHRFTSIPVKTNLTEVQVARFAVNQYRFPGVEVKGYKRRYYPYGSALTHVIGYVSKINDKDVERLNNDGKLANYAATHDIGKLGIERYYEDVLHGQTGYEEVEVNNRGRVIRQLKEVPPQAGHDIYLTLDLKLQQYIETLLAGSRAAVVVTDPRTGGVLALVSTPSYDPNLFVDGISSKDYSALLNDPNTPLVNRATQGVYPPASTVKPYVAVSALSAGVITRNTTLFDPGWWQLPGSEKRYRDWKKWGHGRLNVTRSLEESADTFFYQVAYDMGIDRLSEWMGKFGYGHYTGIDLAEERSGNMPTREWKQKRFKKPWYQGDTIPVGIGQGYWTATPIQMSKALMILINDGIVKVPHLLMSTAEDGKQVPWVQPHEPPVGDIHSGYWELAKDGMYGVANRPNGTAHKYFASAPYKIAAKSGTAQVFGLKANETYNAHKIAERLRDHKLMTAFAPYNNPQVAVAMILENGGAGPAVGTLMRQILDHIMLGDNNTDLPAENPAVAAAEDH
# Outline: (§2)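 Solubilized membranes from sonicated E. coli DC-0 were used. PBP binding was measured as inhibition of [14C]penicillin G binding to each PBP.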
# Pseudomonas aeruginosa [4] = test: In vitro antibacterial activity against Pseudomonas aeruginosa 5712; assay type: functional; outline: as §1
# Staphylococcus aureus [5] = test: In vitro antibacterial activity against Staphylococcus aureus 95(MR); assay type: functional
# Outline: (§3)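 Staphylococci were tested by the standard agar dilution procedure using serial 2-fold dilutions of agent. The value is reported as the MIC.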
# [6] = biological target: T2, Penicillin-binding protein 1A (Escherichia coli K-12) (UniProt P02918); test: Concentration required for 90% inhibition against 90 kDa penicillin-binding protein 1a binding using [14C]-Pen G as the radioligand.; outline: as §2
# T2 sequence (whole entry): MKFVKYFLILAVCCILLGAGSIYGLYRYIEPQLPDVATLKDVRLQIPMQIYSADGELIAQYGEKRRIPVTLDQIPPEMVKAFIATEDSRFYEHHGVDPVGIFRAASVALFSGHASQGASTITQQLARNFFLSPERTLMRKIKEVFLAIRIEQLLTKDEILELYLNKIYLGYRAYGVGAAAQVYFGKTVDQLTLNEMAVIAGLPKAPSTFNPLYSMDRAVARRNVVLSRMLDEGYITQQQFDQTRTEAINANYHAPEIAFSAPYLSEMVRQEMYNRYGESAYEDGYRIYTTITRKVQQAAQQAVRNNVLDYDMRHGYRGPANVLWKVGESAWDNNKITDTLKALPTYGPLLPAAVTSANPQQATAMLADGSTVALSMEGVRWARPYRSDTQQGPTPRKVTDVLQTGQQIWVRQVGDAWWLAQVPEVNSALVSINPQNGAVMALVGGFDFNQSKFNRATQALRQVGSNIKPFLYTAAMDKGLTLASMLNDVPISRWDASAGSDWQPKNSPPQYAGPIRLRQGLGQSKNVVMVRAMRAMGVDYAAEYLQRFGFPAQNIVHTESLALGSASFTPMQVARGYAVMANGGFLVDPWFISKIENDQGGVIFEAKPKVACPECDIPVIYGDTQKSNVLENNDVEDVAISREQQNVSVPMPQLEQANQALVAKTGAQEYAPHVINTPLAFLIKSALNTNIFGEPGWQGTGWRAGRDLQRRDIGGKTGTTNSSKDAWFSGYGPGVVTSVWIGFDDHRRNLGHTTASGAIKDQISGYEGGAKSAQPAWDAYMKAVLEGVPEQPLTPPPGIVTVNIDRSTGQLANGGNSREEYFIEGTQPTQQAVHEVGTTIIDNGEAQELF
# Enterobacter cloacae [7] = test: In vitro antibacterial activity against Enterobacter cloacae 5699; assay type: functional; outline: as §1
# Escherichia coli [8] = test: Concentration required for 90% inhibition against 60 kDa penicillin-binding protein 3 binding using [14C]-Pen G as the radioligand.; outline: as §2
# Serratia marcescens [9] = test: In vitro antibacterial activity against Serratia marcescens SM; assay type: functional; outline: as §1
# Klebsiella pneumoniae [10] = test: In vitro antibacterial activity against Klebsiella pneumoniae A; assay type: functional; outline: as §1
# Staphylococcus aureus [11] = test: In vitro antibacterial activity against Staphylococcus aureus Smith(MS); assay type: functional; outline: as §3
# Escherichia coli [12] = test: In vitro antibacterial activity against Escherichia coli 257; assay type: functional; outline: as §1
# [13] = biological target: T3, Penicillin-binding protein 1B (Escherichia coli K-12) (UniProt P02919); test: Concentration required for 90% inhibition against 90 kDa penicillin-binding protein 1b binding using [14C]-Pen G as the radioligand.; outline: as §2
# T3 sequence (whole entry): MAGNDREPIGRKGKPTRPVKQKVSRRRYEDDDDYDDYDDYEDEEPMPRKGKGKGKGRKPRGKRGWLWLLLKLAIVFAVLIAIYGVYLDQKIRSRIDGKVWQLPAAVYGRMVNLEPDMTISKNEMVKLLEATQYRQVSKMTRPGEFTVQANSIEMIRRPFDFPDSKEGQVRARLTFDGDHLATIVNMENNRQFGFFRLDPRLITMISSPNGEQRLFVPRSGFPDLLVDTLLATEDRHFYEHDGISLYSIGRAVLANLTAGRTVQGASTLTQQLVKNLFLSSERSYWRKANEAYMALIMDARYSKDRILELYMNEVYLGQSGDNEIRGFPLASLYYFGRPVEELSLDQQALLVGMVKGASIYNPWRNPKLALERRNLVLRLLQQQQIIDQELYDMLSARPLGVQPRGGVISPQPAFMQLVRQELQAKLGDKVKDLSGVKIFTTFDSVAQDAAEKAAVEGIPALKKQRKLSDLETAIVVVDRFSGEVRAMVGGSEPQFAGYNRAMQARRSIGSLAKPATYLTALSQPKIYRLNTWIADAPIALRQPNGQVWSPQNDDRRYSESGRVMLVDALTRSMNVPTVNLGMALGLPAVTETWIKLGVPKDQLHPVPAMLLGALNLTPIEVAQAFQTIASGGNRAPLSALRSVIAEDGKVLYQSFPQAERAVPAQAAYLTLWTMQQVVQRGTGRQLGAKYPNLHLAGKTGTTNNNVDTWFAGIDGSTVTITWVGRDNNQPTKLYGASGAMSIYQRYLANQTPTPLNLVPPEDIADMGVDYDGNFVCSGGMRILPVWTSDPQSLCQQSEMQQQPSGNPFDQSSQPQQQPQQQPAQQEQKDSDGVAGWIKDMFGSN
# Streptococcus pneumoniae [14] = test: In vitro antibacterial activity against Streptococcus pneumoniae 6301; assay type: functional
# Outline: (§4)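 Broth macrodilution with serial 2-fold dilutions in cation-supplemented Mueller-Hinton broth containing 10% goat serum. The value is reported as the MIC.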
# Enterobacter cloacae [15] = test: In vitro antibacterial activity against Enterobacter cloacae P99; assay type: functional; outline: as §1
# Streptococcus pyogenes [16] = test: In vitro antibacterial activity against Streptococcus pyogenes 4; assay type: functional; outline: as §4
# Serratia marcescens [17] = test: In vivo activity in murine against Serratia marcescens SM infection after sc administration.; assay type: functional
# Outline: (§5)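 Mouse protection test in CD1 Swiss albino mice (18–20 g). Mice were infected intraperitoneally with 0.5 mL of a diluted bacterial suspension, then treated within 5 min with one 1.0 mL subcutaneous dose at the dorsal base of the neck. Doses ranged from 0.05 to 250 mg/kg, with six mice per group. ED50 was calculated by the Reed–Muench method.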
# Escherichia coli [18] = test: In vivo activity in murine against Escherichia coli 257 infection after sc administration.; assay type: functional; details: Escherichia coli, sc; read-out: ED50; outline: as §5
# Pseudomonas aeruginosa [19] = test: In vivo activity in murine against Pseudomonas aeruginosa 5712 infection after sc administration.; assay type: functional; details: Pseudomonas aeruginosa, sc; read-out: ED50
# Outline: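 Mouse protection test in CD1 Swiss albino mice (18–20 g) infected intraperitoneally with 0.5 mL of diluted P. aeruginosa suspension. Mice received 1.0 mL subcutaneously at the neck base within 5 min of infection and a second treatment 3 h after infection. Doses ranged from 0.05 to 250 mg/kg, with six mice per group. ED50 was calculated by the Reed–Muench method.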
# Streptococcus pyogenes [20] = test: In vivo activity in murine against Streptococcus pyogenes 4 infection after sc administration.; assay type: functional; outline: as §5
# Streptococcus pneumoniae [21] = test: In vivo activity in murine against Streptococcus pneumoniae 6301 infection after sc administration.; assay type: functional; outline: as §5
# Staphylococcus aureus [22] = test: In vivo activity in murine against Staphylococcus aureus Smith (MS) infection after sc administration.; assay type: functional; outline: as §5
# Citrobacter freundii [23] = test: In vivo activity in murine against Citrobacter freundii BS#16 infection after sc administration.; assay type: functional
# Outline: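 CD1 Swiss albino mice (18–20 g) infected intraperitoneally with 0.5 mL diluted bacterial culture suspension. Single subcutaneous treatment within 5 min, 1.0 mL at dorsal base of neck, serial dilutions spanning 0.05–250 mg/kg. Six mice per treatment and control group. ED50 (50% protective dose) derived by Reed and Muench method.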
# Enterobacter cloacae [24] = test: In vivo activity in murine against Enterobacter cloacae 5699 infection after sc administration.; assay type: functional; outline: as §5
# Staphylococcus aureus [25] = test: In vivo activity in murine against Staphylococcus aureus 753(MR) infection after sc administration.; assay type: functional; outline: as §5
# Klebsiella pneumoniae [26] = test: In vivo activity in murine against Klebsiella pneumoniae A infection after sc administration.; assay type: functional; outline: as §5
MIC (Citrobacter freundii [1]) [µg/mL],MIC (Escherichia coli [2]) [µg/mL],Concentration [3] [µg/mL],MIC (Pseudomonas aeruginosa [4]) [µg/mL],MIC (Staphylococcus aureus [5]) [µg/mL],Concentration [6] [µg/mL],MIC (Enterobacter cloacae [7]) [µg/mL],Concentration (Escherichia coli [8]) [µg/mL],MIC (Serratia marcescens [9]) [µg/mL],MIC (Klebsiella pneumoniae [10]) [µg/mL],MIC (Staphylococcus aureus [11]) [µg/mL],MIC (Escherichia coli [12]) [µg/mL],Concentration [13] [µg/mL],MIC (Streptococcus pneumoniae [14]) [µg/mL],MIC (Enterobacter cloacae [15]) [µg/mL],MIC (Streptococcus pyogenes [16]) [µg/mL],SMILES,ED50 (Serratia marcescens [17]) [mg/kg],ED50 (Escherichia coli [18]) [mg/kg],ED50 (Pseudomonas aeruginosa [19]) [mg/kg],ED50 (Streptococcus pyogenes [20]) [mg/kg],further results
0.25,0.12,100,16,1,0.1,0.25,0.1,0.125,0.125,1,0.063,2,< 0.008,0.125,< 0.008,CO/N=C(\C(=O)N[C@@H]1C(=O)N2C(C(=O)O)=C(COC(=O)c3cn(CCF)c4c(F)c(N5CCN(C)CC5)c(F)cc4c3=O)CS[C@H]12)c1csc(N)n1,,,,,
2,0.2,100,32,4,> 100,0.5,0.1,1,0.5,4,0.125,> 100,0.063,0.5,0.125,CO/N=C(\C(=O)N[C@@H]1C(=O)N2C(C(=O)[O-])=C(C[N+]3(C)CCN(c4c(F)cc5c(=O)c(C(=O)O)cn(CCF)c5c4F)CC3)CS[C@H]12)c1csc(N)n1,10,< 0.5,> 250,< 5,ED50 (Streptococcus pneumoniae [21]): 12 mg/kg
> 128,,,> 128,128,,64,,> 128,32,0.063,32,,0.125,> 128,0.031,C[N+]1(CC2=C(C(=O)[O-])N3C(=O)[C@@H](NC(=O)COc4ccccc4)[C@H]3SC2)CCN(c2ccccc2)CC1,,,,,
,,,,,,,,,,,,,,,,CC(C)(O/N=C(\C(=O)N[C@@H]1C(=O)N2C(C(=O)[O-])=C(C[n+]3ccccc3)CS[C@H]12)c1csc(N)n1)C(=O)O [CEFTAZIDIME],67,< 0.5,217,12,ED50 (Staphylococcus aureus [22]): < 2 mg/kg; ED50 (Citrobacter freundii [23]): 22 mg/kg; ED50 (Enterobacter cloacae [24]): 25 mg/kg; ED50 (Streptococcus pneumoniae [21]): 3 mg/kg; ED50 (Staphylococcus aureus [25]): 62 mg/kg; ED50 (Klebsiella pneumoniae [26]): < 2 mg/kg
